Test results published in ChEMBL document CHEMBL1800044, “Structure-based design of novel boronic acid-based inhibitors of autotaxin” (J Med Chem, 2011).

target: Autotaxin (Homo sapiens, UniProt Q13822); test: Inhibition of 6x-histidine-tagged human recombinant ATX expressed in HEK293 cells assessed as choline release using lysophosphatidylcholine as substrate after 4 hrs by choline release assay
Procedure, shortened: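 Recombinant ATX at 10 nM final (~20 nM in enzyme half) in 50 mM Tris-HCl pH 7.4, 0.01% Triton X-100, inhibitor added in DMSO. LPC (18:1) at 40 μM final, buffer with 10 mM MgCl2 and 10 mM CaCl2. Ten concentrations, 0.01–30 μM. Controls were DMSO alone and LPC without enzyme.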

IC50 [nM]	SMILES
147	O=C(Nc1ccc(B(O)O)cc1)c1ccc(/C=C2\SC(=O)N(Cc3ccc(F)cc3)C2=O)cc1
71	O=C(NCc1ccc(B(O)O)cc1)c1ccc(/C=C2\SC(=O)N(Cc3ccc(F)cc3)C2=O)cc1
10	O=C(Nc1ccc(/C=C2\SC(=O)N(Cc3ccc(F)cc3)C2=O)cc1)c1ccc(B(O)O)cc1
8.3	O=C1S/C(=C\c2ccc(NCc3ccc(B(O)O)cc3)cc2)C(=O)N1Cc1ccc(F)cc1
> 5000	O=C1S/C(=C\c2ccc(/C=C/c3ccc(B(O)O)cc3)cc2)C(=O)N1Cc1ccc(F)cc1
25	O=C1SC(Cc2ccc(OCc3ccc(B(O)O)cc3)cc2)C(=O)N1Cc1ccc(F)cc1 (centres undefined)
1590	O=C1SC(Cc2ccc(OCc3ccc(B(O)O)cc3)cc2)C(O)N1Cc1ccc(F)cc1 (centres undefined)
683	O=c1sc(Cc2ccc(OCc3ccc(B(O)O)cc3)cc2)cn1Cc1ccc(F)cc1
26	O=C1N/C(=C\c2ccc(OCc3ccc(B(O)O)cc3)cc2)C(=O)N1Cc1ccc(F)cc1
5.3	CN1C(=O)N(Cc2ccc(F)cc2)C(=O)/C1=C\c1ccc(OCc2ccc(B(O)O)cc2)cc1
6.7	CN1C(=O)N(Cc2ccc(F)cc2)C(=O)/C1=C/c1ccc(OCc2ccc(B(O)O)cc2)cc1
7.3	O=C1C/C(=C\c2ccc(OCc3ccc(B(O)O)cc3)cc2)C(=O)N1Cc1ccc(F)cc1
55	O=C1[C@@H]2Cc3ccc(OCc4ccc(B(O)O)cc4)cc3CN2C(=O)N1Cc1ccc(F)cc1
59	O=C1[C@H]2Cc3ccc(OCc4ccc(B(O)O)cc4)cc3CN2C(=O)N1Cc1ccc(F)cc1
